Tested on: MS2 coat protein
Assay: apparent Kd, MS2 coat protein; higher = weaker binding; RNA-MaP array; FMN 200 µM where present
Summary of the method: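 Binding was read on Illumina sequencing-chip clusters where stalled E. coli RNA polymerase had transcribed each design. A titration of SNAP-549-labelled MS2 coat protein began at 0.7 or 1.5 nM and doubled to 3 µM, once without ligand and once with constant ligand, in 100 mM Tris-HCl pH 7.5, 80 mM KCl, 4 mM MgCl2, BSA, DTT, yeast tRNA and Tween-20. The apparent Kd is the median of filtered per-cluster binding-curve fits, based on green signal normalised to red-channel RNA signal and control-cluster median Fmax.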

[1] = ligand present: flavin mononucleotide, designed as: OFF switch for flavin mononucleotide
[2] = designed as: OFF switch for flavin mononucleotide, no ligand
[3] = designed as: ON switch for flavin mononucleotide, no ligand
[4] = ligand present: flavin mononucleotide, designed as: ON switch for flavin mononucleotide

Row | Sequence | apparent Kd [1] [nM] | apparent Kd [2] [nM] | apparent Kd [3] [nM] | apparent Kd [4] [nM]
1 | AUUGUGUGAGGAUAUUAGCAGUAGACGAAUGGAGUCGUGGCUGAGAAGGCACAUGAGGAUCACCCAUGUUCCUU | 88.3 | – | – | –
2 | CUAAAUCAUGUAGGAUAUGCGUGGCGAAGCUAUGCAGAAGGACAUGAGGAUCACCCAUGUCAAAAUUUCUGCGUACAGACGGAA | 30.7 | 15.5 | – | –
3 | UUAAAUCAUGUAGGAUAUCCGAUGCGAAGCGUUGGAGAAGGACAUGAGGAUCACCCAUGUUCUAGCGUCUGAGUACAGAUGCAA | 140 | 30.6 | – | –
4 | UCAUUUAUCACAGGAUAUAUUAGUAUACAGUUGUUUGGUUAUUACAUAUUAAUAGAAGGGUGGAACAUGAGGAUCACCCAUGUA | – | – | 616 | 282
5 | GUGCACACUCGAGGAUAUCGGAGUUUUCUUCUUCGAGAAGGCGAUUCGUGCCGUGUUAUUUUGGACAUGAGGAUCACCCAUGUG | – | – | 93.3 | 34.5
6 | CCGUGGCAAGGAUAUACAUAGGAGAGGAAGGCAAGAGGUGGACAUGAGGAUCACCCAUGUAGAAGGUGCAGAUC | 236 | 226 | – | –
7 | UGGUACUAGGGAGGAUAUGGGAAUAUACAUGAGGAUCACCCAUGUUUAAGAAUGCCGAGAGGCAACUAGAAGGCCCUAGUACCU | – | – | 11.1 | 4.85
8 | AUACAUGAGGAUCACCCAUGUUACUGGGUCUUUUUAGAACGUAGAAGGAUGUUUUUAUAAAUAACAUAGGAUAUACAAUAUUGU | 49.9 | 59.6 | – | –
9 | AAUUAGGUCACAGGAUAUACAACAUCCAUUGCUGUAGAAGGGUGUCACAAUCAUAUCUGACAUGAGGAUCACCCAUGUUUCCAC | – | – | 85.8 | 33.3
10 | GUUAAGAACUAAGGAUAUUGAAUACAUAUGUUUAACAUGAGGAUCACCCAUGUGGGUUGCGGUGUCGAGAAGGUAGAAUAAUAG | – | – | 201 | 195
11 | CUUUUGUGAGGAUAUUAGUAGUAAAAAAAUAAAAUUACUACUGAGAAGGCACAUGAGGAUCACCCAUGUUCCUC | 213 | 31.4 | – | –
12 | ACAGUCACAGUAACCUGUGGCCGUGAGGAUAUAUAUGGCUCGGAGCGGACAUGAGGAUCACCCAUGUAGAAGGCACGAACUAAA | 7.09 | 6.21 | – | –
13 | UUACUAUUGGAGAAGGCUCGAUAAUAUAUAAUGGGAGGAUAUCCAACAUGAGGAUCACCCAUGUUUCACCCAUAUGAGGAUCAC | 13.2 | 12.6 | – | –
14 | CGCCUGGGAGGAUAUCCAAUAUAUGACAUGAGGAUCACCCAUGUUUCCACUCGUACCUCCGGAGAAGGCCCUGCGU | 23.5 | 22.2 | – | –
15 | AAAAUACAUGAGGAUCACCCAUGUCAGGAUAUUCCUGCAGCCUUGAAUAUGGGCUGGUGAAGAAGGGACGGUGA | 105 | 40.1 | – | –
16 | AGCACGAGAGGUGCUGUCUAACCACAUGAGGAUCACCCAUGUAAGGAUAUCGCGGCUAUCGGCAUCGAGAAGGUACAGGGAGCA | 21.6 | 11.2 | – | –
17 | GGGAGGGAUACAGGAUAUAUGACAUGAGGAUACAUGAGACAUACAAACAUGAGGAUCACCCAUGUAUAGAAGGGUAAGGGAGGG | 240 | 173 | – | –
18 | AAGAAGUCAGGAUAUGCAUGGCGGGACUUGCGUCGUGGCGUGCAGAAGGGACAUGAGGAUCACCCAUGUAAAGC | 42.4 | 49.8 | – | –
19 | GCUACAUAUUUUAAGUUUGAUUAUCUAGAAGGUAGAUACAUGAGGAUCACCCAUGUUUAGAGUUCUAAGGAUAUAGUUUGUAGC | – | – | 6.12 | 5.91

Row | Sequence | apparent Kd [1] [nM] | apparent Kd [2] [nM] | apparent Kd [3] [nM] | apparent Kd [4] [nM]
20 | UGUAUGGACAGAGGAUAUGCCGAUAGGAUCUACUAUCGAAGAAUCCUCACAUGAGGAUCACCCAUGUAGAAGGCUGUCCAUACC | 36.8 | 8.57 | – | –
21 | GGGCGACAUGAGGAUCACCCAUGUAAGGAUAUACAACUGCCCACUAAAAUCUGGGCUGGUAGAAGGUGCAGAAA | 42.8 | 35.7 | – | –
22 | ACAAGAUCAGGAUAUACAUGAGGAUCACCCAUGUUUAUCAAAAAGGGACUUUCUUAAUGUAGAAGGGAUCUUGU | 83.9 | 27.5 | – | –
23 | CUGGAUCACGCAGGAUAUUACAUGAGGAUCACCCAUGUCAGGACUGCAAUAUCGUCUCCUCAUUGUGAGAAGGGCGGAAUCAUU | 86.8 | 17.7 | – | –
24 | ACAUAAAUUCGAGGAUAUCGGUGAUAAAGAAGACGAGAAGGCGAUUAAAGAGAGAUGGUUAUAGACAUGAGGAUCACCCAUGUA | – | – | 28.6 | 22.8
25 | AAGAUCCCUGUUAGGAUAUAGAGAUCGCCUGGGUCCUAGAAGGAACAUGAGGAUCACCCAUGUGACGUAUAUGU | 228 | 100 | – | –
26 | UGUGCGUAUGUGAGGAUAUGCUGGUCCUUGGCUCGGCAGAAGGCACAUGAGGAUCACCCAUGUGGUGUCGUACG | 199 | 75.5 | – | –
27 | CAACCGUUGCAGAAGGUUAAAUAAAUUCUCUUCUUGUUUACAUGAGGAUCACCCAUGUUUUUGUUGAAGGAUAUGCAAGGGUUG | 5.79 | 5.59 | – | –
28 | UUACUACAUGAGGAUCACCCAUGUCAGGAUAUUGUCUAUACUUUGGAAUAUGUGUCGAUAAGAAGGGACUAUAU | 21.5 | 18.9 | – | –
29 | UUUUAGACAGGAUAUACAUUUUUUUAUUUAUUUAUAAUAUUACAUGAGGAUCACCCAUGUAGAAGGGUCAUUUU | 31.2 | 39.3 | – | –
30 | GUUUUAUAAGAGAAGGAGGACUUCAUGAGGAUCACCCAUGUGUUAGUACUUAGGAUAUUUGAUAACAUGAGGAUCACCCAUGUC | – | – | 27.6 | 27.7
31 | AAUAUAAGAGCUGGUAAAUAAAUCACAUGAGGAUCACCCAUGUAGGAUAUCAGCACGAUAAGUGCUGAGAAGGACAUCCAGCUC | 14.6 | 13.4 | – | –
32 | CUCCUGCGAGGAUAUACAUAGUGACGUCUGUUUGGUCUUAAACAUGAGGAUCACCCAUGUAGAAGGUGCGUCAC | 16.9 | 17.5 | – | –
33 | CCGGAAUCCUAGGAUAUGCUAGACGAGAGUCUAGCAGAAGGAGGAACAUGAGGAUCACCCAUGUGUCCUACCGG | 21 | 17.7 | – | –
34 | UGGACCAGUACAGGAUAUGGUGACGCACAUGAGGAUCACCCAUGUCCGCAGCGUGCUCAGCACGCCCAGAAGGGUACUGAUUCG | – | – | 718 | 76.4
35 | GGUCCAUAAUGAGGAUAUGGCACCUUAUUGGUGCCAGAAGGCAUGUCUAUAGACAUGAGGAUCACCCAUGUAAUAAAUUGGACC | – | – | 435 | 43.3
36 | GCAUCCAUAGUGAGGAUAUACCUCUGGAUACAUAGGUAGAAGGCACAUGAGGAUCACCCAUGUUCUUAGGAUGC | 35.4 | 28.7 | – | –
37 | AGAUAGUUAUAACGCCAUCCCUACAUGAGGAUCACCCAUGUGCAGGAUAUAGGCUUGAAGCAAACCUAGAAGGGCACAGGUUGA | 35.9 | 15.8 | – | –
38 | GCCGACCAGAAGUCGGUACGGAGGAGAAGGCGCCUCCUGGGUCCACAUGAGGAUCACCCAUGUGGCGAGGAUAUCCUCAGUUUU | 126 | 16.4 | – | –

Row | Sequence | apparent Kd [1] [nM] | apparent Kd [2] [nM] | apparent Kd [3] [nM] | apparent Kd [4] [nM]
39 | GCCAUCGCAUGAGGAUAUGCUCCGGUUUCCGGAGCAGAAGGCAUGUCACAAGACAUGAGGAUCACCCAUGUAGUUAAGAUGGCA | – | – | 185 | 8.88
40 | UGAUAGCACAGAGGAUAUGCGUAGAGUUAUCACUACAUGAGGAUCACCCAUGUAGAAGGCUGUGCUAUCUAAGUCGGAAACGAC | 6.17 | 5.89 | – | –
41 | UGAUAGGAUAAAGGAUAUACGUGCUAGAGAUACUAGCAAAAUUUCCUCACAUGAGGAUCACCCAUGUAGAAGGUUAACCUAUCU | 57.1 | 14.7 | – | –
42 | UUUUAACAUGAGGAUCACCCAUGUGAGGAUAUCGAAAUUUAUAUUAAUAUUAUUAUUUCGAGAAGGCACAUUUU | 137 | 136 | – | –
43 | GCAUGGUAUGAGAAGGCAUAAUUUAUCUAACAACAUGAUUACAUGAGGAUCACCCAUGUUUCCAAUGAGGAUAUCAUACCGUGC | 7.12 | 7.83 | – | –
44 | CAUCAGUGUUAAGGAUAUGGCAGCGGAAGCGCACCAGAAGGUAGCACAUGAGGAUCACCCAUGUGUUCUGGCUUGAGCGUGAUC | 75.2 | 36.5 | – | –
45 | AAAUUAAGAAGAGGAUAUUGACAUGAGGAUCACCCAUGUAUUUGGGAAUGUUUACUGAAUUCUUACGAGAAGGUUUACGAACUU | 132 | 191 | – | –
46 | AUCUUGAGAGGAUAUACAUGAGGAUCACCCAUGUUGCUAACACCAUGAGCUCAUUUACGUAGAAGGCUCAUUUG | 18.6 | 18 | – | –
47 | CGUCUGUGAGGAUAUGGUAUCGUUUACAUGAGGAUCACCCAUGUUUCAUGGGACUAGAGACUAGAAGGUACUGACG | 870 | 1310 | – | –
48 | GUUAGUUAAGGAUAUACAGGGAGCUGCGGCGUCUCGCCGCAACAUGAGGAUCACCCAUGUAGAAGGUGACCUUU | 406 | 529 | – | –
49 | CGAUGUUAUGUCAGGAUAUACAUUGCGAAAGCAAUGUAGAAGGGACAUGAGGAUCACCCAUGUCCUAACCAUCG | 17.1 | 13.1 | – | –
50 | GACUGCUGAGGAUAUACAUGAGGAUCACCCAUGUGCUUCAGUAUCGAAAGAUGCAUGGGUAGAAGGUGGUAGUC | 54.4 | 70.6 | – | –
51 | AAUUGACACGUAGGAUAUCGAACUAUUUUAACACGAGAAGGACGUACAUGAGGAUCACCCAUGUUUAAUGGAGUAGAUAAGUUG | 290 | 154 | – | –
52 | AUCAGCUCGUCAGGAUAUAGGUCACUGCGUCAGCAGUGUGGUAAGAUCACAUGAGGAUCACCCAUGUAGAAGGGACGAGCUGAU | 59.5 | 17.3 | – | –
53 | AAAAAGGCAGGAUAUACAUGAGGAUCACCCAUGUUAAAAAAAAAAAAAAAAAAAAAGUGUAGAAGGGCCAAAAA | 55 | 55.6 | – | –
54 | AAAAAACAUGAGGAUCACCCAUGUGAGGAUAUCAGUAUUCAGUCCUCGGAUUGAGUACUGAGAAGGCACAUAAA | 94.2 | 51.5 | – | –
55 | UGGGAUGGCUAGAAGGCUCCGUAAACUACAGGGAGAGGAUAUGGCACAUGAGGAUCACCCAUGUGUACCUGUAGGUGAUCCACA | 90.8 | 19 | – | –
56 | UGAGCCUCGUGAGGAUAUACAUGAGGAUCACCCAUGUAAUAAAGUGAACGGAGGAAGCUCCGAAUGUAGAAGGCACGAGGCUCA | 372 | 60.1 | – | –

— the EternaBench riboswitch data
